Test results reported in ChEMBL document CHEMBL1146085, “Nanomolar inhibitors of the peptidyl prolyl cis/trans isomerase Pin1 from combinatorial peptide libraries” (J Med Chem, 2006).
pIC50, pKi: −log10 of the molar value. One block for each compound: values may come before it. Where a SMILES comes first, the peptide text is derived from it. [ ]: non-standard residue; d: D form. The star is where a group is joined. alloThr(PO3H2) = C[C@H](OP(=O)(O)O)[C@H](N)C(=O)O; Biotin = O=C1N[C@H]2[C@H](CS[C@H]2CCCCC(=O)*)N1; Phe(4-tBu) = CC(C)(C)c1ccc(C[C@H](N)C(=O)O)cc1; Bip = N[C@@H](Cc1ccc(-c2ccccc2)cc1)C(=O)O; pT = C[C@@H](OP(=O)(O)O)[C@H](N)C(=O)O; 2Nal = N[C@@H](Cc1ccc2ccccc2c1)C(=O)O; Bta = N[C@@H](Cc1csc2ccccc12)C(=O)O; Tic = O=C(O)[C@@H]1Cc2ccccc2CN1; 2Thi = N[C@@H](Cc1cccs1)C(=O)O; Cha = N[C@@H](CC1CCCCC1)C(=O)O; Pip = O=C(O)[C@@H]1CCCCN1; NMeA = CN[C@@H](C)C(=O)O

Assays:
[1] = target: T1, Peptidyl-prolyl cis-trans isomerase NIMA-interacting 1 (Homo sapiens, UniProt Q13526); assay: Inhibition of human Pin1 PPIase Activity by protease free PPIase assay
Procedure, shortened: (§1)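 Protease-free PPIase assay using Abz-Ala-Glu-Pro-Phe-NH-Np as substrate in 35 mM HEPES, pH 7.8, at 10 °C. Ki derived from concentration-dependent measurement of remaining Pin1 activity.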

[2] = Inhibition of PP1 at 500 uM
[3] = target: cAMP-dependent protein kinase (PKA) (Homo sapiens) (UniProt P22694+P17612+P22612); assay: Inhibition of PKA at 500 uM; format: protein assay
[4] = target: Protein kinase C (PKC) (Homo sapiens) (UniProt O94806+P41743+P17252+P05129+Q05655+P05771+Q05513+Q02156+P24723+Q15139+Q04759); assay: Inhibition of PKC at 500 uM; format: protein assay
[5] = target: Peptidyl-prolyl cis-trans isomerase FKBP1A (Homo sapiens) (UniProt P62942); assay: Inhibition of FKBP12 at 500 uM
Peptidyl-prolyl cis-trans isomerase FKBP1A (Homo sapiens), sequence (P62942 whole entry): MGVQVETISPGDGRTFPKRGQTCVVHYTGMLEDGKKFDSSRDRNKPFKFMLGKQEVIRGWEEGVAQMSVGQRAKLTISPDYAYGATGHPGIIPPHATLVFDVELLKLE

[6] = target: Serine/threonine protein phosphatase PP2B-alpha catalytic subunit (Homo sapiens) (UniProt P16298); assay: Inhibition of PP2B at 500 uM
[7] = Inhibition of PP2A at 500 uM
[8] = target: Mitogen-activated protein kinase 1 (Homo sapiens) (UniProt P28482); assay: Inhibition of ERK2 at 500 uM
Mitogen-activated protein kinase 1 (Homo sapiens), sequence (P28482 whole entry): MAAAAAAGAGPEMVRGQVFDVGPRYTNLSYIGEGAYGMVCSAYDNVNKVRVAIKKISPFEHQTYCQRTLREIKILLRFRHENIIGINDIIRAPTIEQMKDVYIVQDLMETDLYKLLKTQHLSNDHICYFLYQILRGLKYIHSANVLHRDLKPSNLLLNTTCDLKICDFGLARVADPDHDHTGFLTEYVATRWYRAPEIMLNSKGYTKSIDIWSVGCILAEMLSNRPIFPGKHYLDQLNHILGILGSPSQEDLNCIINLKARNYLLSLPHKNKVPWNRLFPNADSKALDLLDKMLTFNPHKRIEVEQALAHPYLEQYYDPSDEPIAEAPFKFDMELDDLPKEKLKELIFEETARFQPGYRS

[9] = system: HeLa; assay: Cell cycle arrest in HeLa cells by accumulation at G2/M phase; format: functional, cell-based; settings: Homo sapiens
Procedure, shortened: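 HeLa cells loaded with inhibitor or its nonphosphorylated derivative by electroporation at varying concentrations, then cultured 3 days at 37 °C. DNA content measured by flow cytometry to give cell cycle phase fractions. Intracellular inhibitor level measured after cell lysis and centrifugation by reverse-phase HPLC of the supernatant against a standard curve.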

[10] = target: Peptidyl-prolyl cis-trans isomerase A (Homo sapiens) (UniProt P62937); assay: Inhibition of Cyp18 at 500 uM
Peptidyl-prolyl cis-trans isomerase A (Homo sapiens), sequence (P62937 whole entry, looked up): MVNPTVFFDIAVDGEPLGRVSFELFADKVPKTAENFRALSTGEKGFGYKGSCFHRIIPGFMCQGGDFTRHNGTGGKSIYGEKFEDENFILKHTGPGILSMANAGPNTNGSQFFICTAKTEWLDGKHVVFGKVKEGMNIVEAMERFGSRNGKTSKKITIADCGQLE

[11] = target: Peptidyl-prolyl cis-trans isomerase NIMA-interacting 4 (Homo sapiens) (UniProt Q9Y237); assay: Inhibition of Par14 at 500 uM
Peptidyl-prolyl cis-trans isomerase NIMA-interacting 4 (Homo sapiens), sequence (Q9Y237 whole entry): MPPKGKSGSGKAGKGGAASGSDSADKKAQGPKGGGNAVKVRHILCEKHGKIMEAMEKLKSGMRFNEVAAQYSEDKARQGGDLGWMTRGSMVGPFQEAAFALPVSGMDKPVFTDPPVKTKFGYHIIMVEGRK

[12] = target: T1, Peptidyl-prolyl cis-trans isomerase NIMA-interacting 1; assay: Residual PPIase activity of human GST-Pin1 R68
[13] = system: Peptidyl-prolyl cis-trans isomerase NIMA-interacting 1 (Homo sapiens), Q13526 [S16E]; assay: Residual PPIase activity of human GST-Pin1 S16E by protease free PPIase assay; procedure, shortened: as §1
[14] = system: Peptidyl-prolyl cis-trans isomerase NIMA-interacting 1 (Homo sapiens), Q13526 [H59A]; assay: Residual PPIase activity of human GST-Pin1 H59A
[15] = system: Peptidyl-prolyl cis-trans isomerase NIMA-interacting 1 (Homo sapiens), Q13526 [S154F]; assay: Residual PPIase activity of human GST-Pin1 S154F
[16] = system: Peptidyl-prolyl cis-trans isomerase NIMA-interacting 1 (Homo sapiens), Q13526 [K63A]; assay: Residual PPIase activity of human GST-Pin1 K63A
[17] = system: Peptidyl-prolyl cis-trans isomerase NIMA-interacting 1 (Homo sapiens), Q13526 [C113A]; assay: Residual PPIase activity of human GST-Pin1 C113A
[18] = target: T1, Peptidyl-prolyl cis-trans isomerase NIMA-interacting 1; assay: Residual PPIase activity of human GST-Pin1
[19] = target: T1, Peptidyl-prolyl cis-trans isomerase NIMA-interacting 1; assay: Residual PPIase activity of human GST-Pin1 69A
[20] = system: Peptidyl-prolyl cis-trans isomerase NIMA-interacting 1 (Homo sapiens), Q13526 [S67E]; assay: Residual PPIase activity of human GST-Pin1 S67E

- pIC50 [1]: < 4.30
SMILES: CC(=O)N[C@@H](CCCCNC(=O)CCCC[C@@H]1SC[C@@H]2NC(=O)N[C@@H]21)C(=O)N[C@@H](C)C(=O)N[C@@H](C)C(=O)N[C@@H](Cc1csc2ccccc12)C(=O)N[C@H](C(=O)N1CCC[C@H]1C(=O)N[C@@H](CC1CCCCC1)C(=O)N[C@@H](CCC(N)=O)C(N)=O)[C@@H](C)OP(=O)(O)O (Ac-K(Biotin)AA[Bta][pT]P[Cha]Q-NH2)

- inhibition [2]: < 10%
- inhibition [3]: < 10%
- inhibition [4]: < 10%
- inhibition [5]: < 10%
- inhibition [6]: < 10%
- inhibition [7]: < 10%
- inhibition [8]: < 10%
- inhibition [10]: < 10%
- inhibition [11]: < 10%
SMILES: CC(=O)N[C@@H](Cc1ccccc1)C(=O)N[C@@H](C(=O)N1CCCC[C@@H]1C(=O)N[C@@H](Cc1ccc2ccccc2c1)C(=O)N[C@@H](CCC(N)=O)C(N)=O)[C@H](C)OP(=O)(O)O
- Activity [9]: Dose-dependent effect

- pIC50 [1]: 4.70
SMILES: CC(=O)N[C@@H](CCCCNC(=O)CCCC[C@@H]1SC[C@@H]2NC(=O)N[C@@H]21)C(=O)N[C@@H](C)C(=O)N[C@@H](C)C(=O)N[C@@H](Cc1csc2ccccc12)C(=O)N[C@H](C(=O)N1CCC[C@H]1C(=O)N[C@@H](Cc1ccc2ccccc2c1)C(=O)N[C@@H](CCC(N)=O)C(N)=O)[C@H](C)OP(=O)(O)O (Ac-K(Biotin)AA[Bta][alloThr(PO3H2)]P[2Nal]Q-NH2)

- pIC50 [1]: 5.10
SMILES: CC(=O)N[C@@H](CCCCNC(=O)CCCC[C@@H]1SC[C@@H]2NC(=O)N[C@@H]21)C(=O)N[C@@H](C)C(=O)N[C@@H](C)C(=O)N[C@@H](Cc1ccc(C(C)(C)C)cc1)C(=O)N[C@H](C(=O)N1Cc2ccccc2C[C@H]1C(=O)N[C@@H](Cc1csc2ccccc12)C(=O)N[C@@H](CCC(N)=O)C(N)=O)[C@H](C)OP(=O)(O)O (Ac-K(Biotin)AA[Phe(4-tBu)][alloThr(PO3H2)][Tic][Bta]Q-NH2)

- Activity [12]: 0.4%
- Activity [13]: 100%
- Activity [14]: 5.7%
- Activity [15]: 35%
- Activity [16]: 0.2%
- Activity [17]: 6%
- Activity [18]: 100%
- pIC50 [1]: 6.68
- pKi [1]: 6.74
- Activity [19]: 0.4%
- Activity [20]: 0.3%
SMILES: CC(=O)N[C@@H](CCCCNC(=O)CCCC[C@@H]1SC[C@@H]2NC(=O)N[C@@H]21)C(=O)N[C@@H](C)C(=O)N[C@@H](C)C(=O)N[C@@H](Cc1csc2ccccc12)C(=O)N[C@H](C(=O)N1CCCC[C@H]1C(=O)N[C@@H](Cc1ccc2ccccc2c1)C(=O)N[C@@H](CCC(N)=O)C(N)=O)[C@H](C)OP(=O)(O)O (Ac-K(Biotin)AA[Bta][alloThr(PO3H2)][Pip][2Nal]Q-NH2)

- pIC50 [1]: 4.60
SMILES: CC(=O)N[C@@H](CCCCNC(=O)CCCC[C@@H]1SC[C@@H]2NC(=O)N[C@@H]21)C(=O)N[C@@H](C)C(=O)N[C@@H](C)C(=O)N[C@@H](CC1CCCCC1)C(=O)N[C@H](C(=O)N1Cc2ccccc2C[C@H]1C(=O)N[C@@H](Cc1ccc2ccccc2c1)C(=O)N[C@@H](CCC(N)=O)C(N)=O)[C@H](C)OP(=O)(O)O (Ac-K(Biotin)AA[Cha][alloThr(PO3H2)][Tic][2Nal]Q-NH2)

- pIC50 [1]: 4.82
SMILES: CC(=O)N[C@@H](CCCCNC(=O)CCCC[C@@H]1SC[C@@H]2NC(=O)N[C@@H]21)C(=O)N[C@@H](C)C(=O)N[C@@H](C)C(=O)N[C@@H](Cc1ccc(-c2ccccc2)cc1)C(=O)N[C@H](C(=O)N1CCC[C@H]1C(=O)N[C@@H](Cc1csc2ccccc12)C(=O)N[C@@H](CCC(N)=O)C(N)=O)[C@H](C)OP(=O)(O)O (Ac-K(Biotin)AA[Bip][alloThr(PO3H2)]P[Bta]Q-NH2)

- pIC50 [1]: 4.82
SMILES: CC(=O)N[C@@H](CCCCNC(=O)CCCC[C@@H]1SC[C@@H]2NC(=O)N[C@@H]21)C(=O)N[C@@H](C)C(=O)N[C@@H](C)C(=O)N[C@@H](Cc1cccs1)C(=O)N[C@H](C(=O)N(C)[C@@H](C)C(=O)N[C@@H](Cc1ccc2ccccc2c1)C(=O)N[C@@H](CCC(N)=O)C(N)=O)[C@H](C)OP(=O)(O)O (Ac-K(Biotin)AA[2Thi][alloThr(PO3H2)][NMeA][2Nal]Q-NH2)

- pIC50 [1]: 5.15
SMILES: CC(=O)N[C@@H](CCCCNC(=O)CCCC[C@@H]1SC[C@@H]2NC(=O)N[C@@H]21)C(=O)N[C@@H](C)C(=O)N[C@@H](C)C(=O)N[C@@H](CC1CCCCC1)C(=O)N[C@H](C(=O)N(C)[C@@H](C)C(=O)N[C@@H](Cc1ccc2ccccc2c1)C(=O)N[C@@H](CCC(N)=O)C(N)=O)[C@H](C)OP(=O)(O)O (Ac-K(Biotin)AA[Cha][alloThr(PO3H2)][NMeA][2Nal]Q-NH2)
